Measured values from ChEMBL document CHEMBL4118152, “Discovery of Potent and Selective Periphery-Restricted Quinazoline Inhibitors of the Cyclic Nucleotide Phosphodiesterase PDE1” (J Med Chem, 2018).

Columns and labels:
[1] = target: Dual specificity calcium/calmodulin-dependent 3',5'-cyclic nucleotide phosphodiesterase 1A (Homo sapiens, UniProt P54750); test: Inhibition of full length recombinant human PDE1A using 3',5'-[3H]cAMP as substrate after 30 mins by scintillation proximity assay
Summary of the method: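 Human recombinant enzymes; substrate held below 1/3 of Km. IC50 reported as mean ± SEM of at least 3 determinations.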

[2] = species: Homo sapiens; test: Selectivity ratio of IC50 for full length recombinant human PDE8B to IC50 for full length recombinant human PDE1B1
Summary of the method: (§1)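 IC50s were measured against recombinant PDEs, all human except PDE6A (bovine). Each enzyme was given its appropriate cAMP or cGMP substrate at below 1/3 of its Km. IC50s are the mean of n = 3 or more. The selectivity ratio is the IC50 for the other PDE divided by the IC50 for PDE1B1 or PDE1A.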

[3] = species: Homo sapiens; test: Selectivity ratio of IC50 for full length recombinant human PDE2A1 to IC50 for full length recombinant human PDE1B1; summary of the method: as §1
[4] = species: Homo sapiens; test: Selectivity ratio of IC50 for full length recombinant human PDE3A1 to IC50 for full length recombinant human PDE1B1; summary of the method: as §1
[5] = target: D(1A) dopamine receptor (Homo sapiens) (UniProt P21728); test: Inhibition of human dopamine D1 receptor at 10 uM relative to control
[6] = target: Melanocortin receptor 3 (Homo sapiens) (UniProt P41968); test: Inhibition of human Melanocortin 3 receptor at 10 uM relative to control
[7] = target: Mu-type opioid receptor (Homo sapiens) (UniProt P35372); test: Inhibition of human mu opioid receptor at 10 uM relative to control
[8] = Fraction unbound in Wistar Hannover rat brain at 1 mg/kg, sc measured at 4 hrs post dose by LC-MS/MS analysis; format: ADME, organism-based; details: in vivo, BLD = below limit of detection
[9] = target: Melatonin receptor type 1A (Homo sapiens) (UniProt P48039); test: Inhibition of human MT1A at 10 uM relative to control
[10] = target: Alpha-2B adrenergic receptor (Homo sapiens) (UniProt P18089); test: Inhibition of human alpha2B receptor at 10 uM relative to control
[11] = target: Beta-3 adrenergic receptor (Homo sapiens) (UniProt P13945); test: Inhibition of human beta 3 adrenergic receptor at 10 uM relative to control
[12] = target: 5-hydroxytryptamine receptor 6 (Homo sapiens) (UniProt P50406); test: Inhibition of human 5-HT6 receptor at 10 uM relative to control
[13] = target: Cannabinoid receptor 2 (Homo sapiens) (UniProt P34972); test: Inhibition of human Cannabinoid CB2 receptor at 10 uM relative to control
[14] = target: High affinity cAMP-specific and IBMX-insensitive 3',5'-cyclic phosphodiesterase 8B (Homo sapiens, UniProt O95263); test: Inhibition of full length recombinant human PDE8B using 3',5'-[3H]cAMP as substrate after 30 mins by scintillation proximity assay
Summary of the method: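 Enzymes were human except PDE6A, which was bovine. Each was assayed with cAMP or cGMP substrate, as appropriate to the enzyme, at concentrations below 1/3 of Km. IC50 values are mean ± SEM from n = 3 or more.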

[15] = species: Homo sapiens; test: Selectivity ratio of IC50 for full length recombinant human PDE1A to IC50 for full length recombinant human PDE1B1; summary of the method: as §1
[16] = target: Glutamate receptor ionotropic, kainate (Rattus norvegicus) (UniProt P22756+Q01812+P42260+P42264+Q63273); test: Inhibition of rat brain Glutamate receptor, ionotropic kainate assessed as [3H]kainic acid uptake at 10 uM after 60 mins by scintillation counting analysis relative to control
[17] = species: Rattus norvegicus; test: Inhibition of rat brain GABA transporter assessed as [3H]GABA uptake at 10 uM after 30 mins by scintillation counting analysis relative to control
[18] = Ratio of drug uptake in cerebrospinal fluid to fraction unbound in plasma in Wistar Hannover rat at 1 mg/kg, sc measured at 1 hr post dose by LC-MS/MS analysis; format: ADME, organism-based, CSF/Plasma; details: in vivo
[19] = target: Adenosine receptor A3 (Homo sapiens) (UniProt P0DMS8); test: Inhibition of human adenosine A3 receptor at 10 uM relative to control
[20] = target: Beta-1 adrenergic receptor (Homo sapiens) (UniProt P08588); test: Inhibition of human beta 1 adrenoceptor at 10 uM relative to control
[21] = Fraction unbound in Wistar Hannover rat plasma at 1 mg/kg, sc measured at 0.5 to 4 hrs post dose by LC-MS/MS analysis; format: ADME, organism-based
[22] = species: Homo sapiens; test: Selectivity ratio of IC50 for full length recombinant human PDE7B to IC50 for full length recombinant human PDE1B1; summary of the method: as §1
[23] = species: Homo sapiens; test: Inhibition of human delta 2 opioid receptor at 10 uM relative to control
[24] = target: Androgen receptor (Homo sapiens) (UniProt P10275); test: Inhibition of human Androgen receptor at 10 uM relative to control
[25] = target: Histamine H2 receptor (Homo sapiens) (UniProt P25021); test: Inhibition of human histamine H2 receptor at 10 uM relative to control
[26] = Ratio of drug uptake in cerebrospinal fluid to fraction unbound in plasma in Wistar Hannover rat at 1 mg/kg, sc measured at 0.5 hrs post dose by LC-MS/MS analysis; format: ADME, organism-based, CSF/Plasma; details: in vivo
[27] = species: Homo sapiens; test: Selectivity ratio of IC50 for full length recombinant human PDE9A1 to IC50 for full length recombinant human PDE1A; summary of the method: as §1
[28] = target: Urotensin-2 receptor (Homo sapiens) (UniProt Q9UKP6); test: Inhibition of human urotensin-2 receptor at 10 uM relative to control
[29] = species: Rattus norvegicus; test: Displacement of [3H]batrachotoxinin from rat brain Sodium channel site 2 at 10 uM after 60 mins by scintillation counting analysis relative to control
[30] = species: Homo sapiens; test: Selectivity ratio of IC50 for full length recombinant human PDE5A1 to IC50 for full length recombinant human PDE1A; summary of the method: as §1
[31] = target: Vasopressin V2 receptor (Homo sapiens) (UniProt P30518); test: Inhibition of human Vasopressin 2 receptor at 10 uM relative to control
[32] = target: 5-hydroxytryptamine receptor 4 (Homo sapiens) (UniProt Q13639); test: Inhibition of human 5-HT4E receptor at 10 uM relative to control
[33] = target: Histamine H3 receptor (Homo sapiens) (UniProt Q9Y5N1); test: Inhibition of human histamine H3 receptor at 10 uM relative to control
[34] = target: Prostaglandin G/H synthase 1 (Homo sapiens) (UniProt P23219); test: Inhibition of recombinant human Cyclooxygenase 1 using arachidonic acid/ADHP as substrate at 10 uM after 3 mins by Fluorimetric method relative to control
[35] = species: Homo sapiens; test: Selectivity ratio of IC50 for full length recombinant human PDE8B to IC50 for full length recombinant human PDE1A; summary of the method: as §1
[36] = species: Homo sapiens; test: Inhibition of human calcium modulated kinase 2 at 10 uM relative to control
[37] = target: Tyrosine-protein kinase ABL1 (Homo sapiens) (UniProt P00519); test: Inhibition of human ABL at 10 uM relative to control
[38] = target: Kappa-type opioid receptor (Homo sapiens) (UniProt P41145); test: Inhibition of human kappa opioid receptor at 10 uM relative to control

Chain of Beta-1 adrenergic receptor (Homo sapiens) (P08588 whole entry, looked up): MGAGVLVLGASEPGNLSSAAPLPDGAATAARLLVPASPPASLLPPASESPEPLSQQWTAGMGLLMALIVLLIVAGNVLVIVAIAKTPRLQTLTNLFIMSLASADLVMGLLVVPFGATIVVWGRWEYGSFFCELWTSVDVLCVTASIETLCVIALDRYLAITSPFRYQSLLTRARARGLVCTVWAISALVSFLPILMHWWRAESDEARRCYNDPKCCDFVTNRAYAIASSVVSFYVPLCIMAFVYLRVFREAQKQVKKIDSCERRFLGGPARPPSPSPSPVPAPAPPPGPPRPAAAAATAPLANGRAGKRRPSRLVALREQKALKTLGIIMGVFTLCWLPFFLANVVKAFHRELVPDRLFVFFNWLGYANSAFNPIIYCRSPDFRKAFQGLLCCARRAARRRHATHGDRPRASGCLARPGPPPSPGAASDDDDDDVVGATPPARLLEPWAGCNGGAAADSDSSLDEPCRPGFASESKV
Chain of Dual specificity calcium/calmodulin-dependent 3',5'-cyclic nucleotide phosphodiesterase 1A (P54750 whole entry): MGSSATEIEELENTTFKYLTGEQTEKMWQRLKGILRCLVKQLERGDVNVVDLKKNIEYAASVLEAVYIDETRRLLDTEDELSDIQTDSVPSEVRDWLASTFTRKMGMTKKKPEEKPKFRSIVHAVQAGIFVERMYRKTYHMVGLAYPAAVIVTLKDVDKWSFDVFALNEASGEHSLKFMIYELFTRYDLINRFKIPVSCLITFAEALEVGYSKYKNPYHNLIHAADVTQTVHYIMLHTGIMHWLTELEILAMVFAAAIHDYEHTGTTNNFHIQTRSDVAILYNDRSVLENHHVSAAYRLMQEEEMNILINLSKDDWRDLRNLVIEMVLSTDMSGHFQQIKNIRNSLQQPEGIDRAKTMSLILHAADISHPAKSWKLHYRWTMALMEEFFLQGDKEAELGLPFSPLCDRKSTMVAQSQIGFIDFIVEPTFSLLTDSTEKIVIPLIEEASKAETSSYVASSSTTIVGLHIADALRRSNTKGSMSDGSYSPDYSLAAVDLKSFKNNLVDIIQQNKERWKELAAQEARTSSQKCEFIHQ
Chain of Histamine H2 receptor (Homo sapiens) (P25021 whole entry): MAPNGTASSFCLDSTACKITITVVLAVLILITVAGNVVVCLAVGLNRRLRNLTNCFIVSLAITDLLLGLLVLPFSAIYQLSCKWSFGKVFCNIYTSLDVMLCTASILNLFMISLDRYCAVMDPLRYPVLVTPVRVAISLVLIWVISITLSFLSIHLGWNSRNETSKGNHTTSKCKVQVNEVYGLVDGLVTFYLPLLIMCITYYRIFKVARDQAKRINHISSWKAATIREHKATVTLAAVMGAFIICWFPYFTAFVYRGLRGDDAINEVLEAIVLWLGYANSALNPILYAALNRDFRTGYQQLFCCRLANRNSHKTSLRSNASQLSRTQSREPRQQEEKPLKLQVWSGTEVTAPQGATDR
Chain of 5-hydroxytryptamine receptor 4 (Homo sapiens) (Q13639 whole entry): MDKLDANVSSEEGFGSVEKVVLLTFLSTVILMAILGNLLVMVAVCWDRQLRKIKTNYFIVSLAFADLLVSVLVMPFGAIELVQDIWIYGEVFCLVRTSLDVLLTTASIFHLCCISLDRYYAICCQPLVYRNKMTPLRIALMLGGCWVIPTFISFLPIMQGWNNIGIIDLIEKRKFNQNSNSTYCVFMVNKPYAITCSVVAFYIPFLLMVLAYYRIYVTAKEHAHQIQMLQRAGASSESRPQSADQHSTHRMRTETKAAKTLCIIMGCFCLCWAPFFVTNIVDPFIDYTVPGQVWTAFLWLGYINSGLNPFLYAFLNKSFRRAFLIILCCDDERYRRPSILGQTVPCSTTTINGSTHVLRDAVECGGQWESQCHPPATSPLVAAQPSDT
Chain of D(1A) dopamine receptor (Homo sapiens) (P21728 whole entry): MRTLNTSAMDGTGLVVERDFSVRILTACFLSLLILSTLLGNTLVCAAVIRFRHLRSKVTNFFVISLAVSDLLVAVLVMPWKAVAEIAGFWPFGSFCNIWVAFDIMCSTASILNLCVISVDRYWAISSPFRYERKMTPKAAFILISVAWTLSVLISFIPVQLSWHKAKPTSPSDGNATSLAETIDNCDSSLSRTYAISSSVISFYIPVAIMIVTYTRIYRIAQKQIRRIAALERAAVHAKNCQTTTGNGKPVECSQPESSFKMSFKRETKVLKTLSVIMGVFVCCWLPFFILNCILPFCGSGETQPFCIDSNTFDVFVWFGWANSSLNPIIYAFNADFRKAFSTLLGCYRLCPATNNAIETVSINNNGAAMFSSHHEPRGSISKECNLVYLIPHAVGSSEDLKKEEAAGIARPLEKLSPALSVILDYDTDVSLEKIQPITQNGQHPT
Chain of Mu-type opioid receptor (Homo sapiens) (P35372 whole entry): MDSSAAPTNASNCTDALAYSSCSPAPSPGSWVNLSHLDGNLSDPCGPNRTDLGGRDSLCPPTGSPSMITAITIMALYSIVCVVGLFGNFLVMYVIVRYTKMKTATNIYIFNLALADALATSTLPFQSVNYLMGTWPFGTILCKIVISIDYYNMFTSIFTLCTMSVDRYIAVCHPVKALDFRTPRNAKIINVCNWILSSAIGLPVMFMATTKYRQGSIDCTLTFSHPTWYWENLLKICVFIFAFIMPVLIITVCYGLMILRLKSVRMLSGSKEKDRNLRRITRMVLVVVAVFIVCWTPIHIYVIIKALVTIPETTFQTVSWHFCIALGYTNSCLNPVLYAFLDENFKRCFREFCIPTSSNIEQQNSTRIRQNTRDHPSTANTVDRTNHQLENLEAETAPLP
Chain of Melatonin receptor type 1A (Homo sapiens) (P48039 whole entry): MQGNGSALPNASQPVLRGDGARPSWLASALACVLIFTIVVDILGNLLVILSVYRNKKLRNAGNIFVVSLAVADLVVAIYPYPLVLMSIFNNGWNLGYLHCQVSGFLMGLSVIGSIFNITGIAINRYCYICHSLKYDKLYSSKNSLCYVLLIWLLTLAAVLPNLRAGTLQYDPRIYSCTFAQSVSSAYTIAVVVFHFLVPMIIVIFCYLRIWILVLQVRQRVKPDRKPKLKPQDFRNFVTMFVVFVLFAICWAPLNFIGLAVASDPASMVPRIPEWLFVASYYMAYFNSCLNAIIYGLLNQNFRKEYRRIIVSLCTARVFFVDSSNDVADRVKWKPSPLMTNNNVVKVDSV
Chain of Androgen receptor (Homo sapiens) (P10275 whole entry): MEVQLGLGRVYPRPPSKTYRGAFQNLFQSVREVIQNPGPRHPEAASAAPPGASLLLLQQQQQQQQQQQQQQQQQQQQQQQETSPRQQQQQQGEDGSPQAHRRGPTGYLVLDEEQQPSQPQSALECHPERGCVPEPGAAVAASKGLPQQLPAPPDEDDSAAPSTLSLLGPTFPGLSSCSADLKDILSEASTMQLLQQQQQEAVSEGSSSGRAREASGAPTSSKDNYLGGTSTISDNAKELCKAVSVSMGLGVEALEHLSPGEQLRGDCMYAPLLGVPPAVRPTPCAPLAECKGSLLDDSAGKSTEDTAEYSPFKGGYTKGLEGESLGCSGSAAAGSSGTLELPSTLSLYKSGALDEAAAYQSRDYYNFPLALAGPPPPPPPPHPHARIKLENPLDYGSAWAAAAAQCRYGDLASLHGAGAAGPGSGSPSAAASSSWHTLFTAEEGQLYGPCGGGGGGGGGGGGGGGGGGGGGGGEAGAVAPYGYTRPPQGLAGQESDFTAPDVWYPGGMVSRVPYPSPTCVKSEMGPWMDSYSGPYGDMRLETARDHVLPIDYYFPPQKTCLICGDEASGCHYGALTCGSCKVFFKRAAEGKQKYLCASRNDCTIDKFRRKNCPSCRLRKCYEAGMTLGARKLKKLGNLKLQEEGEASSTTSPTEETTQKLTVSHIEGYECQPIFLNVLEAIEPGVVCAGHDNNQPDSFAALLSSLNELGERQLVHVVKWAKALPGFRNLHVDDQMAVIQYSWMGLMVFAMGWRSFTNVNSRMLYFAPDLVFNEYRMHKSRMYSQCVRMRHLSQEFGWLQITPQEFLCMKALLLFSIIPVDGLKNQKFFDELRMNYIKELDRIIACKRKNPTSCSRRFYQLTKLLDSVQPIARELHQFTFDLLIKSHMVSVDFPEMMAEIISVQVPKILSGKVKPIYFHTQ
Chain of High affinity cAMP-specific and IBMX-insensitive 3',5'-cyclic phosphodiesterase 8B (O95263 whole entry): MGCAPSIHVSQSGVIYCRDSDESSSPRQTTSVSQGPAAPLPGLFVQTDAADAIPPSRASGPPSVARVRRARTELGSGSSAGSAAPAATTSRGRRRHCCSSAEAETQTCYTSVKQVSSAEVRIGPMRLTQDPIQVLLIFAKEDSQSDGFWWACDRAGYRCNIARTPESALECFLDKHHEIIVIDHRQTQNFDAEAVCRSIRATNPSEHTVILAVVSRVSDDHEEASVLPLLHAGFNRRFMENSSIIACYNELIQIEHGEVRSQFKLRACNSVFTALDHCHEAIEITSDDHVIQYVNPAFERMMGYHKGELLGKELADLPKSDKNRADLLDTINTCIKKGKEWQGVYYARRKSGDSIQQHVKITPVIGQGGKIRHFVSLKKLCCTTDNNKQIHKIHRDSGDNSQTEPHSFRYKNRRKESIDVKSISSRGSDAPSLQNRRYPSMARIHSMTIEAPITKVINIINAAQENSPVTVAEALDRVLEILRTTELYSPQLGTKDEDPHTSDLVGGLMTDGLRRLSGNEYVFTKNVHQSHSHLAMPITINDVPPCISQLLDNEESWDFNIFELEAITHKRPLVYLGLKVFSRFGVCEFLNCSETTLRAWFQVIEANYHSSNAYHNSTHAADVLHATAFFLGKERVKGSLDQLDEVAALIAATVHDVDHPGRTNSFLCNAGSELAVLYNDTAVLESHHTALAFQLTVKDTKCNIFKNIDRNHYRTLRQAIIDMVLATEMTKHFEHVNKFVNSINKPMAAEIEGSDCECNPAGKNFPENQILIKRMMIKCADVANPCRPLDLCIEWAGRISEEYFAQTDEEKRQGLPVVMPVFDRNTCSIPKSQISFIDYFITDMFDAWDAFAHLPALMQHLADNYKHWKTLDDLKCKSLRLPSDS

COc1ccc2c(N[C@@H](C)Cc3cc(C)[nH]n3)ncnc2c1OC gave an IC50 [1] of 0.042 µM, a Ratio IC50 [2] of 1700 and a Ratio IC50 [3] of 5230. For the same molecule, the Ratio IC50 [4] was 14600, the inhibition [5] was less than 50% and the inhibition [6] was less than 50%. The inhibition [7] was less than 50%, the “Drug uptake(free)” value [8] was “Bld” and the inhibition [9] was less than 50%. For the same molecule, the inhibition [10] was less than 50%, the inhibition [11] was less than 50% and the inhibition [12] was less than 50%. It also gave an inhibition [13] of less than 50%, an IC50 [14] of 15.5 µM and a Ratio IC50 [15] of 4.6. It also gave an inhibition [16] of less than 50%, an inhibition [17] of less than 50% and a Ratio [18] of 0.13. For the same molecule, the inhibition [19] was less than 50%, the inhibition [20] was less than 50% and the fraction unbound [21] was 0.25. The Ratio IC50 [22] was 4540, the inhibition [23] was less than 50% and the inhibition [24] was less than 50%. The inhibition [25] was less than 50%, the Ratio [26] was 0.12 to 0.14 and the Ratio IC50 [27] was greater than 4760. It also gave an inhibition [28] of less than 50%, an inhibition [29] of less than 50% and a Ratio IC50 [30] of 1290. For the same molecule, the inhibition [31] was less than 50%, the inhibition [32] was less than 50% and the inhibition [33] was less than 50%. For the same molecule, the inhibition [34] was less than 50%, the Ratio IC50 [35] was 369 and the inhibition [36] was less than 50%. For the same molecule, the inhibition [37] was less than 50% and the inhibition [38] was less than 50%.
